This is a sample that favours compounds with a hit; in the whole collection about 2.6% have one here.
dFosB activator – mouse delta FosB homodimer activation. purified delta FosB, TAMRA-CDK5 oligo fluorescence polarization; percent of positive-control signal above neutral wells. P13346. 0.99% of 340,000 active. activation, % at 25 µM;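 active means mean activation above about 17%, with every replicate also reaching it, limit read from the data, passing the limit was not always enough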
Target sequence (P13346 whole entry, looked up): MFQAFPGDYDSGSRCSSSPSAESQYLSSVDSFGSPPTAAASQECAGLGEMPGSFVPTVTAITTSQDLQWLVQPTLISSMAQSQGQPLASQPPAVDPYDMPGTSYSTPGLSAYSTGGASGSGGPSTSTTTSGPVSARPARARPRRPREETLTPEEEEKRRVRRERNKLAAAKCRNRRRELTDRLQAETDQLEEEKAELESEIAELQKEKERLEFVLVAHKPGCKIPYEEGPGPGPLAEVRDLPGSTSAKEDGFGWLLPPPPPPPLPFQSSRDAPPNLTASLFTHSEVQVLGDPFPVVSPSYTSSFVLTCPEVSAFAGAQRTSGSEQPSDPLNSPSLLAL
PvdQ inh – blocks Pseudomonas aeruginosa PvdQ acylase activity | purified PvdQ acylase, fluorescence plate reader | inhibition, % at 10 µM | 0.063% of 340,000 active; in the data active means inhibition above about 30%, passing the limit was not always enough
rRNA inh HTS – inhibits bacterial ribosomal RNA function over humanized ribosomes; GFP signal change (wild-type ribosome), % (test concentration not listed); E. coli WT GFP vs humanized-ribosome RFP mutants, fluorescence, 24 h; hits give low values; DMSO median 0, no signal -100; 1.6% of 350,000 active;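 active means significant combined selectivity score with lowered wild-type GFP, culture density cut under 30%, mutant RFP and density less affected; inactive means any of these conditions unmet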
XiGFP reactiv – reactivates the inactive X chromosome in mouse fibroblasts | XiGFP mouse fibroblasts, % GFP-positive cells imaging, 3 d; cells co-treated with 5-aza-dC sensitizer; scaled so ellipticine positive control = 100% | activation, % at 7.58 µM | 0.055% of 360,000 active | AID 743238;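 active means mean normalized replicate activation at least 10% and every replicate at or above 10%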
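System: 68-5-11 XiGFP fibroblast line | Buffer or medium: DMEM containing 5-aza-dC | Compound: Single point | Times: Compounds 3 days, fix/stain 15 min at room temperature | Benchmarks: Positive control ellipticine, 6 µM final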
SR-BI DiI-HDL act – SR-BI HDL lipid transfer activation. AID 504775. activation, % at 12.5 µM. CHO ldlA[mSR-BI] cells, DiI-HDL uptake fluorescence, 3 h; 100 = double the neutral-control signal. 0.096% of 320,000 active;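 active means mean replicate activation of at least 60% and every replicate at or above 60%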
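system = CHO ldlA[mSR-BI] cells, LDL receptor-null, SR-BI overexpressing | medium = Ham's F12 with 0.5% BSA, HEPES 25 mM, pH 7.4 | probe or stimulus = DiI-HDL 10 µg/mL | compound dosing = single-point compound dose | incubation = compound exposure 3 h, 37 °C | technique = DiI fluorescence, bottom read | read-out = cell-associated DiI fluorescence as measure of HDL uptake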
SR-BI DiI inh – blocks mouse SR-BI lipid uptake from DiI-HDL; Q61009; ldlA[mSR-BI] CHO cells, DiI-HDL uptake fluorescence, 3 h; inhibition, % at 12.5 µM; 0.96% of 320,000 active; AID 488896;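 active means mean replicate inhibition of at least 70% and a set share of replicates each scoring 70 or more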
A number is an active result; 0 = inactive; - = not tested or not shown.

SMILES	dFosB activator	PvdQ inh	rRNA inh HTS	XiGFP reactiv	SR-BI DiI-HDL act	SR-BI DiI inh
NNC(=O)Cn1c(-c2nonc2N)nc2ccccc21	0	0	0	0	0	0
CC(C)COc1cccc(C(=O)NC2(C)CCS(=O)(=O)C2)c1 (stereo unspecified)	0	0	0	0	0	0
CC1CC(C)(C)CC2(C1)NC(=O)N(CC(=O)OCC(=O)Nc1cc(S(=O)(=O)N3CCCCC3)ccc1Cl)C2=O (stereo unspecified)	0	0	0	0	0	0
S=c1[nH]nc(COc2ccccc2)n1/N=C/c1cccs1	0	0	-	0	0	0
CCOc1nc(OCC)c2[nH]c(C(=O)O)c(Br)c2n1	0	0	0	0	0	0
COc1cc(/C=C/C(=O)OCC(=O)c2c(N)n(C)c(=O)n(C)c2=O)ccc1O	0	0	0	0	0	0
O=C(Nc1ccccc1)N1C[C@@H]2[C@H](c3ccccc31)[C@@H](CO)N2C(=O)Cc1ccccn1	-	-	-37	0	-	-
COc1cccc(NC(=O)N2CCN(c3nc(-c4cccc(OC)c4)cs3)CC2)c1	0	0	-30	-	-	-
Cc1oc2ccc(OCc3ccc(Br)cc3)cc2c1C(=O)O	0	0	-26.1	0	0	0
COc1ccc(-c2sc3ccc(N4CCOCC4)cc3c2C#Cc2ccsc2)cc1	0	0	0	0	0	90.1
CCOC(=O)c1oc2ccccc2c1NC(=O)c1cccc(OC)c1OC	0	0	-	-	0	77
Cc1ccc(C(=O)OCc2nnc(-c3ccc(Br)cc3)o2)cc1	0	0	-16	0	0	0
CC(=O)c1c(C(=O)O)c2ccccc2[nH]c1=O	0	0	0	0	-	-
O=C(O)c1ccc(COc2ccc3ccccc3c2)o1	0	0	-17.1	0	0	0
Cc1[nH]n(-c2ccccc2)c(=O)c1/C=N/NC(=O)c1ccccc1F	0	0	0	0	0	105.8
O=C(c1cc(COc2ccc(F)cc2F)on1)N1CCCC(c2ccccc2)C1 (stereo unspecified)	0	0	-22.4	0	0	0
CN(C)CCCNC(=S)NCC(c1ccc(Cl)cc1Cl)c1c[nH]c2ccccc12 (stereo unspecified)	0	0	0	0	0	0
O=C(Cn1ccc(C(F)(F)F)n1)N=Nc1c(O)[nH]c2ccc(Br)cc12	0	0	0	0	-	-
O=C(Nc1ccc(NC(=O)c2cccc([N+](=O)[O-])c2)cc1)c1cccc([N+](=O)[O-])c1	0	0	0	0	0	0
N#Cc1sc2nc(-c3cccs3)cc(-c3ccc(F)cc3)c2c1N	0	0	-	0	0	82
C[C@@H](NC(=O)C[C@@H]1CC[C@@H](NC(=O)Nc2ccc3c(c2)OCO3)[C@@H](CO)O1)c1ccccc1	-	-	0	0	-	-
O=C(Nc1ccc(N2CCCC2)cc1)c1ccc(Br)cc1	59	0	0	0	0	76
CC(=O)OC1CC(c2cc(C(C)(C)C)c(O)c(C(C)(C)C)c2)=NO1 (stereo unspecified)	0	0	-21	0	-	-
CCCCNC(=S)NCC(c1ccccc1)c1c[nH]c2ccccc12 (stereo unspecified)	0	0	-49.1	0	0	0
CC(C)(C)NC(=O)NC(=O)C[n+]1ccc(Cc2ccc([N+](=O)[O-])cc2)cc1	0	0	-14	0	0	0
SMILES	dFosB activator	PvdQ inh	rRNA inh HTS	XiGFP reactiv	SR-BI DiI-HDL act	SR-BI DiI inh
CC(C)CC[n+]1ccn(-c2nc3ccccc3nc2[N-]S(=O)(=O)c2ccc(Cl)cc2)c1	0	0	0	0	0	0
Cc1cccc(C(=O)NNC(=O)CCCCC(=O)NNC(=O)c2cccc(C)c2)c1	0	0	0	0	0	0
CCN1[C@H](C(=O)OC)[C@@H](CO)[C@@H]2Cn3c(ccc(-c4cccc(F)c4)c3=O)[C@@H]21	-	-	0	0	-	-
COc1cccc(CC(=O)OCC(=O)Nc2nnc(-c3ccccc3)o2)c1	0	0	-27	0	0	0
COc1ccccc1C(=O)Nc1cc2cc(Br)ccc2oc1=O	0	0	0	-	0	100
COc1cc(NC(=O)c2cc([N+](=O)[O-])ccc2N2CCOCC2)ccc1NC(=O)c1ccco1	0	0	0	0	0	80.3

Bioassay records as filed in PubChem BioAssay.
